Bioassay records as filed in PubChem BioAssay.
Sampled rows, rich in hits. Any-hit rate of the full collection: about 2.6%.
Vif inh: inhibitors of HIV Vif. hit rate 0.35% among 340,000. AID 602346. inhibition, % at 7.49 µM. HEK293T cells, Vif self-association by quenched fluorescence, imaging, 24 h; in the data active = inhibition above about 50%, passing the limit was not always enough; inconclusive = no clear call, values can overlap the other calls; inactive = below about 31%
Xi reactivation: activators of X-chromosome reactivation in mouse fibroblasts. hit rate 0.055% among 360,000. AID 743238. activation, % at 7.58 µM. XiGFP mouse fibroblasts, % GFP-positive cells imaging, 3 d; cells co-treated with 5-aza-dC sensitizer; scaled so ellipticine positive control = 100%;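 active = mean normalized replicate activation at least 10% and every replicate at or above 10%; inconclusive = only one of the two criteria met; inactive = mean below 10% and not all replicates reach 10%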
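System: 68-5-11 XiGFP fibroblast line; Timing: 3 days compound exposure; Compound dosing: one concentration, pinned; Benchmarks: positive control ellipticine, 6 µM final; Buffer or medium: DMEM containing 5-aza-dC.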
Wnt act: activates Wnt/beta-catenin signaling in a reporter cell assay; hit rate 1.2% among 300,000; AID 743398; activation, % at 9.35 µM; activator, plate reader; in the data active = activation above about 30%, passing the limit was not always enough; inconclusive = no clear call, values can overlap the other calls
esBAF inh: inhibitors of esBAF chromatin remodeling in mouse ES cells. Bmi1-luciferase knock-in reporter, 24 h; 100% = twice the neutral-well signal. reporter increase, % at 12.5 µM. hit rate 2% among 350,000. AID 602393; in the data active = activation above about 40%; inconclusive = no clear call, values can overlap the other calls;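 note: a rise in the Bmi1 reporter signal indicates esBAF inhibition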
MITF act: activators of MITF-driven TRPM1 promoter activity in SK-MEL-5 cells; SK-MEL-5 TRPM1-promoter luciferase, 24 h; % of positive control, neutral wells = 0; hit rate 0.75% among 300,000; activation, % at 12.5 µM;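 active = mean activation of at least 80% with every replicate also reaching 80%; inconclusive = mean reaches 80% but some replicate falls short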
Ring1 derepress: esBAF inhibition confirmed by Ring1 de-repression; shares compounds with esBAF inh; mouse ESC E14, Ring1 mRNA RT-qPCR fold change; fold change at 33 µM; 550 tested, under 10 active; AID 743176;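 active = Ring1 gene expression raised more than 2-fold over untreated cells in both replicates at either tested dose; inconclusive = only one replicate above 2-fold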;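 note: Ring1 transcript normalised to actin housekeeping signal by TaqMan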
esBAF Fgf4 qPCR: esBAF inhibition confirmed by Fgf4 repression. AID 743177. Fgf4 expression fold change at 33 µM. mouse ESC E14, Fgf4 mRNA qPCR fold change; stronger effect = lower value. hit rate 4% among 550. shares compounds with esBAF inh;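 active = Fgf4 expression under 0.8 fold of control in both repeat measurements at one or both tested doses; inconclusive = under 0.8 fold in just a single repeat measurement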;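 note: Fgf4 transcript normalised to actin in duplex TaqMan qPCR; cells exposed to compound for 24 h before lysis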
Bmi1 derepress: confirmation of esBAF inhibitors: Bmi1 de-repression in mouse ESCs | shares compounds with esBAF inh | mouse ESE14 ES cells, Bmi1 mRNA qPCR fold; stronger effect = higher value | fold change at 33 µM | 550 tested, under 10 active | AID 743180;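 active = Bmi1 expression fold change above 6 at either tested concentration, seen in replicate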;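 note: higher fold means more Bmi1 de-repression and stronger esBAF inhibition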
A549 cytotox: cytotoxicity in A549 cells. shares compounds with esBAF inh. plate reader. cell viability change % (negative = cytotoxic), % at 25 µM, hits read low. 550 tested, under 10 active. AID 743188; call rule not given here
HepG2 cytotox SP: cytotoxicity in HepG2 cells; shares compounds with esBAF inh; plate reader; stronger effect = lower value; activity change, negative = inhibition, % at 25 µM; hit rate 4% among 550; in the data active = activity change below about -50%
HEK293 tox SP: cytotoxicity in HEK293 cells; shares compounds with esBAF inh; plate reader; activity change, negative = inhibition, % at 25 µM, hits read low; hit rate 3% among 550; AID 743190; in the data active = activity change below about -38%, passing the limit was not always enough
Hits are given with their value; i = inactive; ? = inconclusive; nt = no result given.

SMILES | Vif inh | Xi reactivation | Wnt act | esBAF inh | MITF act | others
O=C(/C=C/c1cc2ccccc2o1)c1ccccc1O | i | i | 38.7 | nt | ?
Cc1ccccc1-c1ccc([C@@H]2[C@H](CO)N3CCCCN(C(=O)Nc4ccc(F)cc4)C[C@@H]23)cc1 | nt | i | nt | nt | nt
Clc1ccc(N/N=C/c2cccnc2)cc1 | i | i | nt | 69.7 | ? | Ring1 derepress=i;esBAF Fgf4 qPCR=i;Bmi1 derepress=i;A549 cytotox=i;HepG2 cytotox SP=i;HEK293 tox SP=i
Cc1noc(C)c1S(=O)(=O)Nc1ccc2c(c1)CC(=O)N([C@@H](C)CO)C[C@@H](C)[C@H](CN(C)C(=O)Nc1cccc3ccccc13)O2 | nt | i | nt | i | nt
Cc1c(NC(=O)c2ccc(C(C)(C)C)cc2)cccc1[N+](=O)[O-] | i | i | i | nt | i
CCCCCOc1ccc(CSc2n[nH]c(C)n2)cc1 | i | i | i | nt | i
CCCNC(=O)[C@@H]1[C@@H](CO)[C@@H]2Cn3c(ccc(-c4ccccc4F)c3=O)[C@@H]2N1C(=O)C1CCC1 | nt | i | nt | nt | nt
Cc1ccc(C(=O)N2CCc3ccccc32)cc1C | i | i | i | 52.2 | nt | Ring1 derepress=i;esBAF Fgf4 qPCR=i;Bmi1 derepress=i;A549 cytotox=i;HepG2 cytotox SP=i;HEK293 tox SP=i
CC(C)NC(=O)N(C)C[C@H]1Oc2ccc(NC(=O)C3CCCCC3)cc2CC(=O)N([C@H](C)CO)C[C@H]1C | nt | i | nt | i | nt
CCC(=O)c1ccc(N2CCC(C)CC2)c(F)c1 | i | i | i | 71 | i | Ring1 derepress=i;esBAF Fgf4 qPCR=i;Bmi1 derepress=i;A549 cytotox=i;HepG2 cytotox SP=i;HEK293 tox SP=i
O=c1sc(N2CCN(c3ccc(F)cc3)CC2)nc2ccsc12 | 68.3 | i | i | 62.4 | nt | Ring1 derepress=i;esBAF Fgf4 qPCR=i;Bmi1 derepress=i;A549 cytotox=i;HepG2 cytotox SP=i;HEK293 tox SP=i
Cc1cc(C(=O)Nc2cccc3cccnc23)ccc1[N+](=O)[O-] | i | i | i | 49 | i
C/C(=N\OC(=O)Nc1ccccc1)c1ccc(C)cc1 | i | i | i | nt | 101
CCCNC(=O)C[C@H]1C[C@H]2c3cc(NC(=O)NC4CCCC4)ccc3O[C@H]2[C@H](CO)O1 | nt | i | nt | i | nt
CC(C)NC(=O)N(C)C[C@H]1Oc2ccc(NS(=O)(=O)c3ccc(F)cc3)cc2CC(=O)N([C@@H](C)CO)C[C@@H]1C | nt | i | nt | i | nt
CC(C)(C)c1ccc(C(=O)Nc2cccnc2)cc1 | i | i | i | i | nt
CC(=O)N1[C@@H](CO)[C@@H]2c3ccccc3N(C(=O)Nc3cc(F)ccc3F)C[C@@H]21 | nt | i | nt | i | nt
O=C(N/N=C/c1ccccc1)c1ccc(NC(=O)c2ccc(F)cc2)cc1 | i | i | i | 58 | i | Ring1 derepress=i;esBAF Fgf4 qPCR=i;Bmi1 derepress=i;A549 cytotox=i;HepG2 cytotox SP=i;HEK293 tox SP=i
COc1ccc(C(=O)Nc2ccccc2C(=O)Nc2cc(C)ccn2)cc1 | i | i | i | i | nt
COc1ccc(C(=O)NCCS(=O)(=O)NCCc2ccccc2)cc1 | i | i | i | 55.8 | i | Ring1 derepress=i;esBAF Fgf4 qPCR=i;Bmi1 derepress=i;A549 cytotox=i;HepG2 cytotox SP=i;HEK293 tox SP=i
O=C(CC(NC(=O)OCc1ccccc1)c1nn[nH]n1)OCc1ccccc1 (configuration not stated) | nt | i | i | 75 | nt | Ring1 derepress=i;esBAF Fgf4 qPCR=i;Bmi1 derepress=i;A549 cytotox=i;HepG2 cytotox SP=i;HEK293 tox SP=i
Cc1noc(C)c1NC(=O)N1C[C@H](O)COC[C@@H]2O[C@@H](CC(=O)N[C@H]3CCN(Cc4ccccc4)C3)CC[C@H]21 | nt | i | nt | nt | nt
C[C@@H]1CCCCO[C@@H](CN(C)C(=O)Nc2ccc3c(c2)OCO3)[C@H](C)CN([C@H](C)CO)C(=O)c2cc(NS(=O)(=O)c3ccccc3)ccc2O1 | nt | i | nt | i | nt
CCOc1ccc(/C=N/Nc2ccccn2)cc1OC | i | i | i | nt | i
O=C(Nc1nnc(Cc2ccccc2)s1)c1ccccc1 | i | i | i | 70 | nt
SMILES | Vif inh | Xi reactivation | Wnt act | esBAF inh | MITF act | others
O=c1c2ccccc2oc2cc(-c3ccc4cc[nH]c4c3)ccc12 | i | i | 38 | 71 | 129 | Ring1 derepress=i;esBAF Fgf4 qPCR=i;Bmi1 derepress=i;A549 cytotox=i;HepG2 cytotox SP=i;HEK293 tox SP=i
COc1ccc(C)c2sc(=NC(=O)c3ccc(C(C)=O)cc3)n(C)c12 | i | i | i | nt | ?
C=CCc1ccc(OCCCCNC2CCCC2)c(OC)c1 | i | i | i | nt | i
C[C@@H]1CCCCO[C@H](CN(C)C)[C@H](C)CN([C@@H](C)CO)C(=O)c2cc(NS(=O)(=O)c3ccc(Cl)cc3)ccc2O1 | nt | i | nt | i | nt
C[C@H]1CN(C)C(=O)Cc2ccccc2O[C@H]1CN(C)C | nt | i | nt | nt | nt
CS(=O)(=O)c1cccc(-c2csc(N3CCC(C(N)=O)CC3)n2)c1 | i | i | i | 68 | i | Ring1 derepress=i;esBAF Fgf4 qPCR=i;Bmi1 derepress=i;A549 cytotox=i;HepG2 cytotox SP=i;HEK293 tox SP=i
COc1ccc(Nc2cc(C)c3c(O)cccc3n2)cc1 | i | i | i | 56.5 | 129.9 | Ring1 derepress=i;esBAF Fgf4 qPCR=i;Bmi1 derepress=i;A549 cytotox=i;HepG2 cytotox SP=i;HEK293 tox SP=i
C/C(=N\O)c1ccc2c3ccccc3n(C)c2c1 | i | nt | i | 58 | i | Ring1 derepress=i;esBAF Fgf4 qPCR=i;Bmi1 derepress=i;A549 cytotox=i;HepG2 cytotox SP=i;HEK293 tox SP=i
O=C1NC(=Nc2ccccc2)S/C1=C\c1cccn1-c1ccccc1 | i | nt | nt | 67 | i | Ring1 derepress=2.6;esBAF Fgf4 qPCR=0.44;Bmi1 derepress=11;A549 cytotox=i;HepG2 cytotox SP=i;HEK293 tox SP=i
C[C@@H]1CN([C@H](C)CO)C(=O)c2cc(NC(=O)CCCCCC(=O)Nc3ccccc3N)ccc2O[C@@H]1CN(C)S(=O)(=O)c1ccc(F)cc1 | nt | i | nt | nt | nt
COc1cc2ccccc2cc1C(=O)Nc1ccc(Br)cn1 | i | i | i | 86 | i | Ring1 derepress=i;esBAF Fgf4 qPCR=i;Bmi1 derepress=i;A549 cytotox=i;HepG2 cytotox SP=i;HEK293 tox SP=i
CCCNC(=O)N1C[C@H]2[C@@H](c3ccccc31)[C@H](CO)N2Cc1ccccc1F | nt | i | nt | i | nt
CCS(=O)(=O)N[C@H]1C=C[C@@H](CC(=O)Nc2ccc(-c3ccccc3)cc2)O[C@@H]1CO | nt | i | nt | i | nt
CCC(C)c1ccc(NC(=O)C2CC2)cc1 (configuration not stated) | nt | nt | i | 74.1 | i | Ring1 derepress=i;esBAF Fgf4 qPCR=i;Bmi1 derepress=i;A549 cytotox=i;HepG2 cytotox SP=i;HEK293 tox SP=i
C=CCNc1nc(NCc2cccc(OC)c2)c2sc(-c3ccccc3)cc2n1 | i | i | i | 70.9 | nt | Ring1 derepress=3.7;esBAF Fgf4 qPCR=0.3;Bmi1 derepress=17.3;A549 cytotox=i;HepG2 cytotox SP=i;HEK293 tox SP=-65.9
C[C@H]1CN([C@@H](C)CO)C(=O)c2cc(-c3ccccc3)cnc2O[C@@H]1CN(C)Cc1ccccn1 | nt | i | nt | i | nt
CC(C)c1ccc(CNc2ncc(Br)cn2)cc1 | i | i | i | 73 | 96 | Ring1 derepress=i;esBAF Fgf4 qPCR=i;Bmi1 derepress=i;A549 cytotox=i;HepG2 cytotox SP=-63;HEK293 tox SP=i
Cc1cc(C)cc(N(CC(=O)Nc2ccc(-c3nc4ccc(C)cc4s3)cc2)S(C)(=O)=O)c1 | i | i | 39 | 47 | i | Ring1 derepress=i;esBAF Fgf4 qPCR=i;Bmi1 derepress=i;A549 cytotox=i;HepG2 cytotox SP=i;HEK293 tox SP=i
Cc1ccc(CNC(=O)C2CCC(=O)N(CCc3ccc(Cl)cc3)C2)cc1 (configuration not stated) | i | i | i | 56.3 | i | Ring1 derepress=i;esBAF Fgf4 qPCR=i;Bmi1 derepress=i;A549 cytotox=i;HepG2 cytotox SP=i;HEK293 tox SP=i
N#CCc1nc2ccc(S(=O)(=O)N3CCOCC3)cc2s1 | i | i | i | i | i
C[C@@H]1CN([C@@H](C)CO)C(=O)c2cc(NC(=O)CCCCCC(=O)Nc3ccccc3N)ccc2O[C@@H]1CN(C)C(=O)Nc1ccc2c(c1)OCO2 | nt | i | nt | nt | nt
Cc1nnc(NC(=O)c2ccc(N3CCCC3=O)cc2)s1 | nt | i | i | ? | 85
Cc1ccc(NC(=O)c2ccnc(C(C)(C)C)c2)cc1 | i | nt | i | 71 | nt | Ring1 derepress=i;esBAF Fgf4 qPCR=i;Bmi1 derepress=i;A549 cytotox=i;HepG2 cytotox SP=i;HEK293 tox SP=i
O=C(NC1CCCC1)c1cc(-c2ccc(Cl)c(Cl)c2)on1 | i | i | i | 64.3 | 106.7 | Ring1 derepress=i;esBAF Fgf4 qPCR=i;Bmi1 derepress=i;A549 cytotox=i;HepG2 cytotox SP=i;HEK293 tox SP=i
